Variants at the floor of the assay were thinned out.
B1: tRNA (parent)
chain: GUUCCGUUGGCGUAAUGGUAACGCGUCUCCCUCCUAAGGAGAAGACUGCGGGUUCGAGUCCCGUACGGAACG

Variants of: B1
Test: yeast fitness relative to wild type (ratio to wild type); higher = fitter; tRNA-Arg(CCU), competitive growth, 37 C, YPD
Outline: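 For this measurement, the tRNA-Arg(CCU) gene was varied by chemical synthesis at a 3% per-site mutation rate across 69 sites, and each variant was placed at the native genomic locus in Saccharomyces cerevisiae. The pooled strains went through a 24-hour competition in YPD at 37°C in six parallel replicates, with amplicons from start and end populations read by 100-nucleotide paired-end sequencing. Darwinian fitness relative to wild type followed from the change in each genotype's frequency. Genotypes needed ≥ 100 starting reads, and estimates < 0.5 were set to 0.5.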

Point of comparison: GUUCCGUGGGCAUAAUGGUAACGCGUCUCCCUCCUACGGAGAUGACUGCGGGUUCGAGUCCCGUAAGGACCG [U8G G12A A37C A43U C66A A70C], yeast fitness 0.597. Against it:
- GUUCCGUGGGCGUAAUGGUAACGCGUCUCCGUCCUAAGGACAAGACUGCCGGUUCGAGUUCCGUACGGCACG [U8G C31G G41C G50C C60U A69C] — lower, ≤ 0.5
- GUUCCGUGGGCGUAAUGGUAACGCGUCUCCCUGCUAAGGAGAAGACUGCGGGUACGAGACCCGUACAGAACG [U8G C33G U54A U59A G67A] — lower, ≤ 0.5
- GUUCCGUGGGCGUAAUGGUAACGCGUCUCCCUCGUAAGGAGAAGACUGCGGGUUCGAGUCCCGUACGGAACG [U8G C34G] — lower, ≤ 0.5
- GUUCCGUGGGCGUAAUGGUAACGCGUCUCCCUCGUAAGGAGAAGACUGCGGGUUAGAGUCCCGUAUGGAACG [U8G C34G C55A C66U] — lower, ≤ 0.5
- GUUCCGUGGGCGUAAUGGUAACGCGUCUCCCUCUUAAGGAGAAGACUGCGGGUUCGAGUCCCGUAGGGAACG [U8G C34U C66G] — lower, ≤ 0.5
- GUUCCGUGGGCGUAAUGGUAACGCGUCUCCCUCCUAAGGAGAAGAAUGCGGGUUAGAGUCCCGUACGGAACG [U8G C46A C55A] — lower, ≤ 0.5
- GUUCCGUGGGCGUAAUGGUAACGCGUCUCCCUCCUAAGGAGAAGAGUGCGGAUUCGAGUCCCGUACGGAACG [U8G C46G G52A] — lower, ≤ 0.5
- GUUCCGUGGGCGUAAUGGUAACGCGUCUCCCUCCUAAGGAGAAGACUGCGGGUUAGAGUCCCGUAUGGAACG [U8G C55A C66U] — lower, ≤ 0.5
- GUUCCGUGGGCGUAAUGGUAACGCGUCUCCCUCCUAAGGAGAAGACUGCGGGUUUGAGUCCCGUACGGAACG [U8G C55U] — lower, 0.569
- GUUCCGUGGGCGUAAUGGUAACGCGUCUCCCUCCUAAGGAGAAGACUGCGGGUUCGAGUGCCGUACGGAACG [U8G C60G] — lower, ≤ 0.5
- GUUCCGUGGGCGUAAUGGUAACGCGUCUCCCUCCUAAGGAGAAGACUGCGGGUUCGAGUGACGUACGGAACG [U8G C60G C61A] — the same, 0.597
- GUUCCGUGGGCGUAAUGGUAACGCGUCUCCCUCCUAAGGAGAAGACUGCGGGUUCGAGUCCGGUACGGAACG [U8G C62G] — lower, 0.533
- GUUCCGUGGGCGUAAUGGUAACGCGUCUCCCUCCUAAGGAGAAGACUGCGGGUUCGAGUCCUGAACCGAACG [U8G C62U U64A G67C] — higher, 0.603
- GUUCCGUGCGCGUAAUGGUAACGCGUCUCCCUCCUAAGGAGAAGACUGCGGGUUCGAGUCCCGUACGAAACG [U8G G9C G68A] — lower, ≤ 0.5
- GUUCCGUGCGCGUAAUGGUAACGCGUCUCCCUCCUAAGGAGAAGACUGCGGGUGCGAGUCCCGUACGGAACG [U8G G9C U54G] — lower, ≤ 0.5
- GUUCCGUGUGCGUAAUGGUAACGCGUCUCACUCCUAAGGAGAAGACUGCGGGUUCGAGUCACGUACGGAACG [U8G G9U C30A C61A] — lower, 0.539
- GUUCCGUGGACGUAAUGGUAACGCGUCUCCCUCCUAAGGAGAAGACUGCGGGUUCGAGUCCCGUACGGAACG [U8G G10A] — lower, ≤ 0.5
- GUUCCGUGGCCGUAAUGGUGACGCGUCUCCCUCCUAAGGAGAAGACUGCGGGUUCGAGUCCCGUACGGAACG [U8G G10C A20G] — lower, ≤ 0.5
- GUUCCGUGGCCGUAAUGGUGACGCGUCUCCCUCCUAAGGAGAAGACUGCGGGUUUGAGUCCCGUACGGAACG [U8G G10C A20G C55U] — lower, ≤ 0.5
- GUUCCGUGGCCGUAAUGGUGACGCGUCUCCCUCCUAAGGAGAAGACUGCGGGUUCGAGCCCCGUACAGAACG [U8G G10C A20G U59C G67A] — lower, ≤ 0.5
- GUUCCGUGGCCGGAAUGGUAACGCGUCUACCUCGUAAGGAGACGACUGCGGGUUCGAGUGCCGUACGGAACG [U8G G10C U13G C29A C34G A43C C60G] — lower, ≤ 0.5
- GUUCCGUGGCCGGAAUGGUAACGCGUCUCCCUCCUAAGGAGAAGACUGCGGGUUGGAGACCCGUACGGAACG [U8G G10C U13G C55G U59A] — lower, ≤ 0.5
- GUUCCGUGGCCGUAAUGGAAAUGCGUCUCCCUCCUAAGGAGAAGACUGCGGGUUGGAGUCCCGUACGGAACG [U8G G10C U19A C22U C55G] — lower, ≤ 0.5
- GUUCCGUGGGCAUAAUGGUAACGCGUCUCCCUCCUAAGGAGAAGACUGCCGCUUUGAGUCCUGUACGGACCG [U8G G12A G50C G52C C55U C62U A70C] — lower, ≤ 0.5
- GUUCCGUGGGCAGAAUGGUAAGGGGUCUCCCUCCUGCGGAGAAGACUGCGGGUUCGUGUCCCGUACGCAACG [U8G G12A U13G C22G C24G A36G A37C A57U G68C] — lower, 0.589
- GUUCCGUGGGCAUAAUGGUAACGCGUCUCCCACCUAAGGAGAAGACUGCCGCUUUGAGUCCCGUACGGAACG [U8G G12A U32A G50C G52C C55U] — lower, ≤ 0.5
- GUUCCGUGGGCGUAAUAGUCAGGCGUCUGCCUCGUAAGGAGAAGACUGCGGGUUCGAGUCCCGUACGAAACG [U8G G17A A20C C22G C29G C34G G68A] — higher, 0.606
- GUUCCGUGGGCGUAAUAGUAACGCGUCUCCCUCCUAAGGAGAAGACUGCGGGUUCGAGUCCCGUACGGACCG [U8G G17A A70C] — lower, ≤ 0.5
- GUUCCGUGGGCGUAAUAGUAACGGGUCUCCCUCCUAAGGAGAAGACUGCGGGUUCGACUCCCGUACGGAACG [U8G G17A C24G G58C] — lower, ≤ 0.5
- GUUCCGUGGGCGUAAUAGUAACGCGUCUCCCUCCUAAGGAGAAGACUCCGGGUUCGAGUCCCGUACGGAACG [U8G G17A G48C] — lower, ≤ 0.5
- GUUCCGUGGGCGUAAUAGUAACGCGUCUCCCUCCUAAGGAGAAGACUGCGGGUUCCAGUCCCGUACGGAACG [U8G G17A G56C] — lower, ≤ 0.5
- GUUCCGUGGGCGUAAUGGUAACGCCUCUCCCUCCUAAGGACAAGACUGCGGGUUCGAGUCCCGUACGGAACG [U8G G25C G41C] — higher, 0.644
- GUUCCGUGGGCGUAAUGGUAACGCCUCUCCCUCCUAAGGAGAAGACUGCGGCUUCGAGUCCCGUACGGAACG [U8G G25C G52C] — lower, ≤ 0.5
- GUUCCGUGGGCGUAAUGGUAACGCGUCUCCCUCCUAAAGAGAAGACUGCGGGUUCGAGUCCCGUACGUAACG [U8G G38A G68U] — lower, ≤ 0.5
- GUUCCGUGGGCGUAAUGGUAACGCGUCUCCCUCCUAAGGAAAAGACUGCGGGUUCGAGUCCCGUACGGAACG [U8G G41A] — higher, 0.642
- GUUCCGUGGGCGUAAUGGUAACGCGUCUCCCUCCUAAGGACAAGACUGCGGGUUCGAGUCCCGUACGGAACG [U8G G41C] — higher, 0.657
